# In ChEMBL document CHEMBL1909525, “Synthesis and anticonvulsant activity of novel 2,6-diketopiperazine derivatives. Part 1: perhydropyrrole[1,2-a]pyrazines” (Eur J Med Chem, 2011):
# Activity calls are given as the source filed them. The rule behind the calls is not given here.
# Key:
# [1] = test system: Rattus norvegicus; assay: Anticonvulsant activity in po dosed albino Sprague-Dawley rat assessed as protection against subcutaneous metrazol-induced seizure after 0.25 hrs; format: functional
# Procedure, shortened: (§1)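 Rats dosed orally, compound in 0.5% methylcellulose. MES at 150 mA, 60 Hz, 0.2 s; scMET with pentylenetetrazole 70 mg/kg s.c. plus 30 min observation; rotorod for toxicity.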
# [2] = test system: Rattus norvegicus; assay: Anticonvulsant activity in po dosed albino Sprague-Dawley rat assessed as time needs to show peak effect for protection against maximal electroshock-induced seizure after 0.25 hrs; format: functional; procedure, shortened: as §1
# [3] = Neurotoxicity in po dosed albino Sprague-Dawley rat assessed as motor impairment after 0.25 hrs by rotarod test; format: toxicity, organism-based; details: in vivo; procedure, shortened: as §1
# [4] = test system: Mus musculus; assay: Anticonvulsant activity in ip dosed albino Carworth Farms No.1 mouse assessed as protection against maximal electroshock-induced seizure after 0.25 hrs; format: functional; details: albino Carworth Farms No.1, ip
# Procedure, shortened: (§2)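 Mouse quantification at the time of peak effect, compound given i.p. in 0.5% methylcellulose. Groups of at least eight mice received varied doses until at least two points fell between 100 and 0% response. ED50 (MES, scMET) and TD50 (rotorod) with 95% CI by probit analysis (Finney). PI = TD50/ED50 MES.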
# [5] = test system: Mus musculus; assay: Anticonvulsant activity in ip dosed albino Carworth Farms No.1 mouse assessed as protection against electric-current for 3 secs-induced seizure after 0.25 hrs by 6Hz minimal clonic seizure test; format: functional; details: albino Carworth Farms No.1, ip
# [6] = test system: Mus musculus; assay: Anticonvulsant activity in ip dosed albino Carworth Farms No.1 mouse assessed as time needs to show peak effect for electric-current for 3 secs-induced seizure after 0.25 hrs by 6Hz minimal clonic seizure test; format: functional
# [7] = test system: Mus musculus; assay: Anticonvulsant activity in ip dosed albino Carworth Farms No.1 mouse assessed as protection against subcutaneous metrazol-induced seizure after 0.25 hrs; format: functional; details: albino Carworth Farms No.1, 0.25 h; procedure, shortened: as §2
# [8] = test system: Mus musculus; assay: Anticonvulsant activity in ip dosed albino Carworth Farms No.1 mouse assessed as time needs to show peak effect for protection against maximal electroshock-induced seizure; format: functional
# [9] = test system: Mus musculus; assay: Anticonvulsant activity in albino Carworth Farms No.1 mouse assessed as protection against subcutaneous metrazol-induced seizure at 300 mg/kg, ip after 4 hrs; format: functional, organism-based; parameters: dose 300 mg/kg
# Procedure, shortened: (§3)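 Mouse scMET test. Compound given i.p. (30, 100 or 300 mg/kg) in 0.5% methylcellulose. Pentylenetetrazole 85 mg/kg (CD97) given s.c. at 0.5 or 4 h, then mice observed for 30 min. Protection is absence of clonic spasms; scored as protected/tested.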
# [10] = test system: Mus musculus; assay: Neurotoxicity in albino Carworth Farms No.1 mouse assessed as motor impairment at 300 mg/kg, ip after 0.5 hrs by rotarod test; format: toxicity, organism-based; parameters: dose 300 mg/kg, route intraperitoneal; details: in vivo
# Procedure, shortened: (§4)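 Rotorod neurotoxicity in mice at 6 r.p.m. Compound given i.p. (30, 100, 300 mg/kg) in 0.5% methylcellulose; tested at 30 min and 4 h. Impairment is inability to keep equilibrium on the rod for a given time; scored as impaired/tested.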
# [11] = test system: Mus musculus; assay: Anticonvulsant activity in albino Carworth Farms No.1 mouse assessed as protection against subcutaneous metrazol-induced seizure at 30 mg/kg, ip after 4 hrs; format: functional, organism-based; parameters: dose 30 mg/kg; procedure, shortened: as §3
# [12] = test system: Mus musculus; assay: Anticonvulsant activity in albino Carworth Farms No.1 mouse assessed as protection against subcutaneous metrazol-induced seizure at 100 mg/kg, ip after 0.5 hrs; format: functional, organism-based; parameters: dose 100 mg/kg; procedure, shortened: as §3
# [13] = test system: Mus musculus; assay: Anticonvulsant activity in albino Carworth Farms No.1 mouse assessed as protection against subcutaneous metrazol-induced seizure at 100 mg/kg, ip after 4 hrs; format: functional, organism-based; parameters: dose 100 mg/kg; procedure, shortened: as §3
# [14] = test system: Mus musculus; assay: Anticonvulsant activity in albino Carworth Farms No.1 mouse assessed as protection against subcutaneous metrazol-induced seizure at 300 mg/kg, ip after 0.5 hrs; format: functional, organism-based; parameters: dose 300 mg/kg; procedure, shortened: as §3
# [15] = test system: Mus musculus; assay: Neurotoxicity in albino Carworth Farms No.1 mouse assessed as motor impairment at 300 mg/kg, ip after 4 hrs by rotarod test; format: toxicity, organism-based; parameters: dose 300 mg/kg, route intraperitoneal; details: in vivo; procedure, shortened: as §4
# [16] = test system: Mus musculus; assay: Neurotoxicity in albino Carworth Farms No.1 mouse assessed as motor impairment at 30 mg/kg, ip after 4 hrs by rotarod test; format: toxicity, organism-based; parameters: dose 30 mg/kg, route intraperitoneal; details: in vivo; procedure, shortened: as §4
# [17] = test system: Mus musculus; assay: Anticonvulsant activity in albino Carworth Farms No.1 mouse assessed as protection against maximal electroshock-induced seizure at 30 mg/kg, ip after 0.5 hrs; format: functional, organism-based; parameters: dose 30 mg/kg
# Procedure, shortened: (§5)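 Mouse MES test with compound given i.p. (30, 100 or 300 mg/kg) in 0.5% methylcellulose; tested at 0.5 and 4 h. Corneal stimulus of 50 mA at 60 Hz for 0.2 s, electrodes primed with 0.5% butacaine in 0.9% NaCl. Protection is abolition of hindlimb tonic extension; scored as protected/tested.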
# [18] = test system: Mus musculus; assay: Anticonvulsant activity in albino Carworth Farms No.1 mouse assessed as protection against maximal electroshock-induced seizure at 300 mg/kg, ip after 0.5 hrs; format: functional, organism-based; parameters: dose 300 mg/kg; procedure, shortened: as §5
# [19] = test system: Mus musculus; assay: Anticonvulsant activity in albino Carworth Farms No.1 mouse assessed as protection against maximal electroshock-induced seizure at 30 mg/kg, ip after 4 hrs; format: functional, organism-based; parameters: dose 30 mg/kg; procedure, shortened: as §5
# [20] = test system: Mus musculus; assay: Anticonvulsant activity in albino Carworth Farms No.1 mouse assessed as protection against maximal electroshock-induced seizure at 100 mg/kg, ip after 0.5 hrs; format: functional, organism-based; parameters: dose 100 mg/kg; procedure, shortened: as §5
# [21] = test system: Mus musculus; assay: Anticonvulsant activity in albino Carworth Farms No.1 mouse assessed as protection against maximal electroshock-induced seizure at 300 mg/kg, ip after 4 hrs; format: functional, organism-based; parameters: dose 300 mg/kg; procedure, shortened: as §5
# [22] = test system: Mus musculus; assay: Anticonvulsant activity in albino Carworth Farms No.1 mouse assessed as protection against subcutaneous metrazol-induced seizure at 30 mg/kg, ip after 0.5 hrs; format: functional, organism-based; parameters: dose 30 mg/kg; procedure, shortened: as §3
# [23] = test system: Mus musculus; assay: Neurotoxicity in albino Carworth Farms No.1 mouse assessed as motor impairment at 100 mg/kg, ip after 0.5 hrs by rotarod test; format: toxicity, organism-based; parameters: dose 100 mg/kg, route intraperitoneal; details: in vivo; procedure, shortened: as §4
# [24] = test system: Mus musculus; assay: Neurotoxicity in albino Carworth Farms No.1 mouse assessed as motor impairment at 30 mg/kg, ip after 0.5 hrs by rotarod test; format: toxicity, organism-based; parameters: dose 30 mg/kg, route intraperitoneal; details: in vivo; procedure, shortened: as §4
# [25] = test system: Mus musculus; assay: Anticonvulsant activity in albino Carworth Farms No.1 mouse assessed as protection against maximal electroshock-induced seizure at 100 mg/kg, ip after 4 hrs; format: functional, organism-based; parameters: dose 100 mg/kg; procedure, shortened: as §5
# [26] = test system: Mus musculus; assay: Anticonvulsant activity in albino Carworth Farms No.1 mouse assessed as protection against electric-current for 3 secs-induced seizure at 100 mg/kg, ip after 0.5 hrs by 6Hz minimal clonic seizure test; format: functional
# Procedure, shortened: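 6 Hz psychomotor seizure test in mice. Compound given i.p. as a suspension in 0.5% methylcellulose. Corneal stimulation at 32 mA, 0.2-ms monopolar rectangular pulses at 6 Hz for 3 s, from a constant-current device. Tests run 0.25–4 h after dosing. A mouse counted as protected if it resumed normal exploratory behaviour within 10 s; scored as protected/tested.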
# [27] = Neurotoxicity in ip dosed albino Carworth Farms No.1 mouse assessed as motor impairment after 0.25 hrs by rotarod test; format: toxicity, organism-based; details: Carworth Farms No.1 (albino), in vivo
# Procedure, shortened: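 Mouse quantification at the time of peak effect, compound given i.p. in 0.5% methylcellulose. Groups of at least eight mice received varied doses until at least two points fell between 100 and 0% response. PI = TD50/ED50 MES.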
SMILES,Time [6],Activity [9],Activity [10],Activity [11],Activity [12],Activity [13],Activity [14],Activity [15],Activity [16],Activity [17],Activity [18],Activity [19],Activity [20],Activity [21],Activity [22],Activity [23],Activity [24],Activity [25],also measured
COC[C@@H](NC(C)=O)C(=O)NCc1ccccc1 [LACOSAMIDE],0.5 h,,,,,,,,,,,,,,,,,,ED50 [1]: > 250 mg/kg; Time [2]: 0.5 h; TD50 at 0.25 h [3]: > 500 mg/kg; ED50 [4]: 4.46 mg/kg; ED50 [5]: 9.99 mg/kg; ED50 [7]: > 25 mg/kg; Time [8]: 0.5 h
O=C1CN2CCC[C@H]2C(=O)N1,,inactive,Non-toxic,inactive,inactive,inactive,inactive,Non-toxic,Non-toxic,inactive,inactive,inactive,inactive,inactive,inactive,Non-toxic,Non-toxic,inactive,
C[C@@H]1C(=O)NC(=O)[C@@H]2CCCN12,,inactive,Non-toxic,inactive,inactive,inactive,inactive,Non-toxic,Non-toxic,inactive,inactive,inactive,inactive,inactive,inactive,Non-toxic,Non-toxic,inactive,
COC(=O)[C@@H](c1ccccc1)N1CCC[C@H]1C(N)=O,,,Toxic,,,,,,,,,,,,,,,,Activity [26]: Active
CN1C(=O)[C@H](c2ccccc2)N2CCC[C@H]2C1=O.Cl,,inactive,Toxic,inactive,inactive,inactive,Active,Non-toxic,Non-toxic,inactive,Active,inactive,inactive,inactive,inactive,Non-toxic,Non-toxic,inactive,
CCC1(c2ccccc2)C(=O)NC(=O)NC1=O [PHENOBARBITAL],0.5 h,,,,,,,,,,,,,,,,,,ED50 [1]: 11.6 mg/kg; Time [2]: 5 h; TD50 at 0.25 h [3]: 61.1 mg/kg; ED50 [4]: 21.8 mg/kg; ED50 [5]: 14.8 mg/kg; ED50 [7]: 13.2 mg/kg; Time [8]: 1 h
O=C1[C@@H]2CCCN2[C@H](c2ccccc2)C(=O)N1Cc1ccccc1,,inactive,Non-toxic,inactive,inactive,inactive,inactive,Non-toxic,Non-toxic,inactive,inactive,inactive,inactive,inactive,inactive,Non-toxic,Non-toxic,inactive,
CC[C@@H](C(N)=O)N1CCCC1=O,1 h,,,,,,,,,,,,,,,,,,TD50 at 0.25 h [27]: > 500 mg/kg
Cl.O=C1[C@H](c2ccccc2)N2CCC[C@H]2C(=O)N1Cc1ccccc1,,inactive,Non-toxic,inactive,inactive,inactive,inactive,Non-toxic,Non-toxic,inactive,Active,inactive,inactive,inactive,inactive,Non-toxic,Non-toxic,inactive,
